Sampled rows, rich in hits. Any-hit rate of the full collection: about 4.2%.
Fh CTSL1 inh: blocks F. hepatica cathepsin L1 in PFM18AAP counter-screen | recombinant F. hepatica cathepsin L1, Z-Leu-Arg-MCA fluorescence | inhibition, % at 5.96 µM | actives 0.49% (n = 300,000);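 active means inhibition above the mean of all tested compounds plus 3 SD, set per screening campaign, cut at about 17% in these data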
PfM18AAP inh: blocks P. falciparum M18 aspartyl aminopeptidase; recombinant PfM18AAP, H-Glu-NHMec fluorogenic cleavage; inhibition, % at 7.35 µM; actives 1.2% (n = 290,000);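 active means inhibition above the campaign mean inhibition over all tested compounds plus 3 SD, cut at about 28% in these data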
GAA850 FXN act: frataxin GAA850 promoter activation | AID 540364 | HEK293 lucGAA850 FXN promoter luciferase reporter, 24 h; percent of 10 µM SAHA response | activation, % at 6 µM | actives 0.56% (n = 360,000);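 active means activation above the average of all compounds screened plus 3 SD, cutoff fixed separately per campaign, cut at about 7.5% in these data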
HDAC3 inh: human HDAC3 inhibition. O15379. recombinant HDAC3, fluorogenic peptide/trypsin coupled, fluorescence. inhibition, % at 8.3 µM. actives 0.15% (n = 320,000). AID 2718; in the data active means inhibition above about 26%, passing the limit was not always enough; inconclusive means no clear call, values can overlap the other calls
Target sequence (O15379 whole entry, looked up): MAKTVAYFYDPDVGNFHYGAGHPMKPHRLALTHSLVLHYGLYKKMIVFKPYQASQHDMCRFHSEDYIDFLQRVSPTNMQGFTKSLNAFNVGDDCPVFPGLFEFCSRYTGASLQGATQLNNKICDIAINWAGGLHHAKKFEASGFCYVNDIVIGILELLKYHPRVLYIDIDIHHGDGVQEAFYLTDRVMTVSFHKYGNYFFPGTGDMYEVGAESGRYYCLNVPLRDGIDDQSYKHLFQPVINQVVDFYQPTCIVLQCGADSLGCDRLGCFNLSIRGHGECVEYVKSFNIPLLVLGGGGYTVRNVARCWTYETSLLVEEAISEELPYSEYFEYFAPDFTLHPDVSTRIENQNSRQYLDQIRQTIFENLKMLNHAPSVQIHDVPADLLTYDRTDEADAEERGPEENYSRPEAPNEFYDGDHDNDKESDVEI
AHR activator: activators of human aryl hydrocarbon receptor; P35869; AHR-responsive luciferase reporter cells, luminescence; activation, % at 5 µM; actives 2.5% (n = 320,000); AID 2796; in the data active means activation above about 47%
SENP1 inh: inhibitors of human SENP1 SUMO protease catalytic domain. Q9P0U3. recombinant SENP1 catalytic domain, CyPet-SUMO1-YPet FRET cleavage. inhibition, % at 10 µM. actives 0.21% (n = 360,000);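 active means inhibition at least 30% at 10 µM, raw YFP signal under a set limit, fluorescence ratio 0.5 to 1.5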
Target sequence (Q9P0U3 419-644 limits assumed): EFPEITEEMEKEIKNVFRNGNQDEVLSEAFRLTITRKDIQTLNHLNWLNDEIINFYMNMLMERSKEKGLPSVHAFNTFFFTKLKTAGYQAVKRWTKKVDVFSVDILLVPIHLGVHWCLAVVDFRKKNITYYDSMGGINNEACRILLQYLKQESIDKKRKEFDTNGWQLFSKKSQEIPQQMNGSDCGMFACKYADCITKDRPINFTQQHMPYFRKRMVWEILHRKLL
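Test system: recombinant human SENP1 catalytic domain, His6-tagged / Medium: pH 8 Tris buffer with EDTA, NaCl, BME, BSA, NP40, catalase / Also added: SUMO1 FRET substrate flanked by Cypet and Ypet, 25 nM / Times: 50 min reaction at room temperature / Signal: FRET, CFP and YFP emission / Control set: no-enzyme low control and enzyme-plus-DMSO high control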
AHR act confirm: confirmation of human aryl hydrocarbon receptor activators | shares compounds with AHR activator | human cells, AHR-responsive luciferase reporter, luminescence | activation, % at 9 µM | actives 87% (n = 2,300); in the data active means activation above about 49%;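 further: HepG2 hepatoma cells carrying a DRE-driven firefly luciferase reporter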
PXR act counter: activates human PXR in AHR activator counter-screen | shares compounds with AHR activator | AID 434939 | activation, % at 11.6 µM | actives 88% (n = 2,300) | cell-based PXR reporter, luciferase luminescence; in the data active means activation above about 11%;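 further: human hepatoma DPX-2 cells expressing full-length human PXR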
Of the large screens only hits and unclear results are named; the others gave an inactive call (follow-up assays come after a bar, where shown).

COc1cc(C(=O)ON=C2C=C(C)C(=O)C(C)=C2)cc(OC)c1OC	none
CCOc1ccc2oc(C(=O)Nc3ccc(C)cn3)c(C)c2c1	none (no result: Fh CTSL1 inh, PfM18AAP inh, HDAC3 inh, AHR activator)
CCCc1nnc(SCC(=O)NC2CCCC2)n1CCOC	none
S=C(Nc1ccccc1)N1CCOCC1	none
O=C(NC(=S)NCc1ccccc1Cl)c1cccs1	HDAC3 inh inconclusive (no result: Fh CTSL1 inh, PfM18AAP inh)
Cc1cc(C)c(S(=O)(=O)N2CCCCC2CCNC(=O)C(=O)NCc2ccco2)c(C)c1 (centres undefined)	none (no result: PfM18AAP inh, HDAC3 inh)
CS(=O)(=O)Nc1cccc(NC(=O)C2Cc3c(-c4ccccc4)ccnc3O2)c1 (centres undefined)	none (no result: Fh CTSL1 inh, PfM18AAP inh, HDAC3 inh, AHR activator)
CN(C)c1ccc(Nc2nc(-c3cccnc3)cs2)cc1	AHR activator 90 | AHR act confirm 62 | PXR act counter 27
Cc1ccc(C)c(S(=O)(=O)N2CCN(c3nc(-c4cccnc4)nc4ccccc34)CC2)c1	none (no result: Fh CTSL1 inh, PfM18AAP inh)
Cc1ncsc1C(=O)Nc1nc2c(s1)CC(C)CC2 (centres undefined)	none
Cc1cc(C)n(-c2nc(-c3cccc(Cl)c3)cs2)n1	AHR activator 109 | AHR act confirm 101 | PXR act counter 22
C=CCSC(=S)NC1CCS(=O)(=O)C1 (centres undefined)	none
CSC(=NC#N)N1CCN(c2cccc(Cl)c2)CC1	AHR activator 115 | AHR act confirm inactive | PXR act counter 41
N#Cc1c(-c2cccs2)cc(-c2cccnc2)nc1N	AHR activator 102 | AHR act confirm 130 | PXR act counter 28
COc1ccccc1NC(=O)C(=O)NCc1ccccc1Cl	none
c1ccc2c(c1)oc1c(Nc3ccc4c(c3)OCCO4)ncnc12	AHR activator 95 | AHR act confirm 110 | PXR act counter 19
O=C1c2ccccc2C(=O)c2c1ncn2-c1ccccc1	AHR activator 87 | AHR act confirm 130 | PXR act counter 33
Cc1cc(OCC(=O)OCC(=O)N(Cc2ccccc2)C(C)(C)C)ccc1Cl	none (no result: Fh CTSL1 inh, PfM18AAP inh, HDAC3 inh, AHR activator)
O=C(Nc1ccc(Cl)cc1)c1ccc(S(=O)(=O)N2CCOCC2)cc1	AHR activator 80 | AHR act confirm 86 | PXR act counter 17
Cc1onc(-c2ccccc2Cl)c1-c1nc(-c2ccccn2)no1	AHR activator 91.9 | AHR act confirm 70.5 | PXR act counter 176.5
Cc1ccc(C(=O)Nc2ccccc2N2CCCC2)s1	none (no result: Fh CTSL1 inh, PfM18AAP inh)
COc1cc(N)ccc1NC(=O)c1cc2ccccc2o1	AHR activator 107 | AHR act confirm 141 | PXR act counter 12
Oc1ccc(N=Nc2ccc(Br)cc2)c(O)c1	AHR activator 89 | AHR act confirm 61 | PXR act counter inactive
C=CCNc1nc(N)c([N+](=O)[O-])c(Nc2ccccc2OC)n1	AHR activator 116 | AHR act confirm 123 | PXR act counter 21
COc1ccc(-n2nc3cc(N)c(Br)cc3n2)cc1	AHR activator 98 | AHR act confirm 124 | PXR act counter 30
CCn1c(O)c(N=NC(=O)CNc2cccc(C)c2)c2ccccc21	none
CCOC(=O)C1(C)CCCN(C(=O)c2ccc3c(c2)CCO3)C1 (centres undefined)	none (no result: Fh CTSL1 inh, PfM18AAP inh, HDAC3 inh, AHR activator)
CC(C)c1ccc(C(=O)CSc2ncn[nH]2)cc1	none
c1csc(C2Nc3ccccc3-c3nc4ccccc4n32)c1 (centres undefined)	AHR activator 132.6 | AHR act confirm inactive | PXR act counter 111.8
C=CCn1c(O)c(N=NC(=S)Nc2ccccc2F)c2ccccc21	AHR activator 137 | AHR act confirm 83 | PXR act counter 79
COc1ccc(OC(F)(F)F)cc1CC1(C)C(=O)Nc2cccc(Cl)c21 (centres undefined)	none (no result: Fh CTSL1 inh, PfM18AAP inh, HDAC3 inh, AHR activator)
CC1CCN(C(=O)CCC(=O)Nc2ccc([N+](=O)[O-])cc2)CC1	none (no result: Fh CTSL1 inh, PfM18AAP inh, HDAC3 inh, AHR activator)
CCC(C)Nc1nc(N)c([N+](=O)[O-])c(Nc2cc(OC)ccc2OC)n1 (centres undefined)	AHR activator 80 | AHR act confirm 127 | PXR act counter 76
O=C(O)C1CCN(C(=O)c2ccc3c(c2)OCO3)CC1	none
CCc1cc(=O)oc2cc(OCc3ccc(C(=O)O)o3)ccc12	none
CCCc1nn(C)c(C(=O)Nc2ccc(Cl)cc2)c1Cl	AHR activator 88.3 | AHR act confirm 126.3 | PXR act counter 24.5
Cc1nc(C)c(-c2csc(Nc3ccccn3)n2)s1	AHR activator 83.3 | AHR act confirm inactive | PXR act counter 35.0
COc1ccccc1NC(=O)c1ccc([N+](=O)[O-])cc1[N+](=O)[O-]	AHR activator 104 | AHR act confirm 94 | PXR act counter 29
CCOCC(=O)Nc1cccc(-c2nc3cccnc3s2)c1C	AHR activator 87.9 | AHR act confirm 106.7
COc1ccc(/C=N/NC(=O)c2nc(Cl)c(Cl)c(N)c2Cl)cc1COc1ccc(F)cc1F	AHR activator 84 | AHR act confirm 97 | PXR act counter 60
CC(=O)Nc1ccc(NC(=O)CSc2ncc(C(=O)Nc3ccc(F)cc3)c(=O)n2C)cc1	AHR activator 98.0 (no result: PfM18AAP inh) | AHR act confirm 126.6 | PXR act counter 20.9
O=C(COc1ncnc2ccc(Br)cc12)Nc1ccc(N2CCOCC2)cc1	none
COc1cc(NC(=O)c2cccs2)c(OC)cc1NC(=O)c1ccco1	AHR activator 94 | AHR act confirm 117 | PXR act counter 10
COc1ccc(-n2c(-c3ccco3)n[nH]c2=S)cc1	none
CC1CN(C(=O)c2cc(S(=O)(=O)N(C)c3ccc(F)cc3)ccc2Cl)CC(C)O1 (centres undefined)	none
N#Cc1ccccc1CSc1nc2ncc(Br)cc2[nH]1	none
O=C(Nc1ccc(Cl)cn1)Nc1ccccc1F	none
CNC(=O)c1sccc1-n1cccc1	none
CN(C)C(=O)COc1ccc(S(=O)(=O)c2ccc(OCC(=O)N(C)C)cc2)cc1	AHR activator 101.6 | AHR act confirm inactive | PXR act counter inactive
C=CCCC(=O)Nc1nc(C)c(-c2csc(Nc3ccc(Cl)cc3Cl)n2)s1	AHR activator 102 | AHR act confirm 73 | PXR act counter 25
Cc1ccc(-c2n[nH]c(=S)n2-c2ccccc2)cc1	none
CCOc1ccccc1C(=O)Nc1nnc(CC)s1	AHR activator 96.3 | AHR act confirm 69.8 | PXR act counter 22.2

Source: PubChem
